From ChEMBL document CHEMBL2407057, “Structural variations on antitumour agents derived from bisacylimidoselenocarbamate. A proposal for structure-activity relationships based on the analysis of conformational behaviour” (Eur J Med Chem, 2013)

Legend:
[1] = Prodrug activation assessed as induction of NaBH4-induced DiMeDiSe release at 60 mM after 8 hrs by head space gas chromatography mass spectrometry analysis; details: 60000 µM
In short: (§1)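 Compounds dissolved at 60 mM in 5% DMSO/H2O and held at room temperature in sealed vials. Headspace sampled at 8, 16 and 24 h for HS-GC–MS on an HP-5MS column with helium carrier at 1 mL/min, 50:1 split, and EI at 70 eV. SCAN mode was used to set SIM for MeSeH (tR 1.5 min) and DiMeDiSe (tR 2.9 min). Read-out was peak area.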

[2] = Prodrug activation assessed as induction of NaBH4-induced MeSeH release at 60 mM after 8 hrs by head space gas chromatography mass spectrometry analysis; details: 60000 µM; in short: as §1
HT-29 = assay: Cytotoxicity against human HT-29 cells after 72 hrs by MTT assay; format: functional; details: HT-29, 72 h; for GI50: read-out: pGI50 (converted)
MCF7 = assay: Cytotoxicity against human MCF7 cells after 72 hrs by MTT assay; format: functional; details: MCF7, 72 h; for GI50: read-out: pGI50 (converted)
[3] = Prodrug activation assessed as induction of NaBH4-induced […] release at 60 mM after 16 hrs by head space gas chromatography mass spectrometry analysis; details: 60000 µM; in short: as §1
[4] = Prodrug activation assessed as induction of NaBH4-induced […] release at 60 mM after 24 hrs by head space gas chromatography mass spectrometry analysis; details: 60000 µM; in short: as §1

Row | Structure (SMILES) | Drug metabolism [1] | Drug metabolism [2] | TGI (HT-29) [µM] | CC50 (MCF7; read-out: LC50 (the source's name)) [µM] | GI50 (HT-29) [µM] | GI50 (MCF7) [µM] | Drug metabolism [3] | Drug metabolism [4]
1 | C[Se]/C(=N\C(=O)c1ccno1)NC(=O)c1ccno1 | Active | Not Active | – | – | – | – | – | –
2 | COc1cccc2c1C(=O)c1c(O)c3c(c(O)c1C2=O)C[C@@](O)(C(=O)CO)C[C@@H]3O[C@H]1C[C@H](N)[C@H](O)[C@H](C)O1 [DOXORUBICIN] | – | – | 6.31 | – | – | – | – | –
3 | CN(Cc1cnc2nc(N)nc(N)c2n1)c1ccc(C(=O)N[C@@H](CCC(=O)O)C(=O)O)cc1 [METHOTREXATE] | – | – | – | > 100 | – | – | – | –
4 | C[Se]/C(=N\C(=O)c1sccc1Cl)NC(=O)c1sccc1Cl | Active | Active | 38.8 | – | – | – | – | –
5 | C[Se]/C(=N\C(=O)c1cc2ccccc2s1)NC(=O)c1cc2ccccc2s1 | Not Active | Not Active | 40.1 | – | 5.62 | 5.07 | – | –
6 | C[Se]/C(=N\C(=O)c1c2ccccc2nc2ccccc12)NC(=O)c1c2ccccc2nc2ccccc12 | Not Active | Not Active | 64 | – | 7.63 | 73.9 | Active | Active
7 | C[Se]/C(=N\C(=O)c1cccs1)NC(=O)c1cccs1 | Active | Not Active | – | – | – | – | Active | Active
8 | C[Se]/C(=N\C(=O)c1cc(-c2ccccc2)nc2ccccc12)NC(=O)c1cc(-c2ccccc2)nc2ccccc12 | Not Active | Not Active | 32.6 | – | 0.46 | 0.49 | – | –
9 | CC(=O)O[C@H]1C(=O)[C@@]2(C)[C@H]([C@H](OC(=O)c3ccccc3)[C@]3(O)C[C@H](OC(=O)[C@H](O)[C@@H](NC(=O)c4ccccc4)c4ccccc4)C(C)=C1C3(C)C)[C@]1(OC(C)=O)CO[C@@H]1C[C@@H]2O [PACLITAXEL] | – | – | 0.2 | – | – | – | – | –
10 | C[Se]/C(=N\C(=O)c1csc([N+](=O)[O-])c1)NC(=O)c1csc([N+](=O)[O-])c1 | Not Active | Active | – | – | – | – | – | –
11 | C[Se]/C(=N\C(=O)c1ccco1)NC(=O)c1ccco1 | Active | Active | – | – | – | – | Active | Active
12 | C[Se]/C(=N\C(=O)c1cnc2ccccc2c1)NC(=O)c1cnc2ccccc2c1 | Not Active | Not Active | – | – | 0.2 | 0.66 | Active | Active
13 | CC[C@@]1(O)C(=O)OCc2c1cc1n(c2=O)Cc2cc3ccccc3nc2-1 [CAMPTOTHECIN] | – | – | 0.79 | – | – | – | – | –
14 | C[Se]/C(=N\C(=O)c1ccc2c(c1)OCO2)NC(=O)c1ccc2c(c1)OCO2 | Not Active | Not Active | – | – | 0.53 | 0.99 | – | –
